Assay outcomes as filed in PubChem.
Rows were chosen to be rich in hits. Some 1.5% of all compounds tested hit in one or more screens of this group.
RAD52 anneal inh: inhibitors of human RAD52 DNA annealing; P43351; recombinant RAD52 DNA annealing, FRET fluorescence; inhibition, % at 18.7 µM; 360,000 compounds, 0.46% hits; AID 651710;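 active = every replicate showing at least 50% inhibition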
Target sequence (P43351 whole entry, looked up): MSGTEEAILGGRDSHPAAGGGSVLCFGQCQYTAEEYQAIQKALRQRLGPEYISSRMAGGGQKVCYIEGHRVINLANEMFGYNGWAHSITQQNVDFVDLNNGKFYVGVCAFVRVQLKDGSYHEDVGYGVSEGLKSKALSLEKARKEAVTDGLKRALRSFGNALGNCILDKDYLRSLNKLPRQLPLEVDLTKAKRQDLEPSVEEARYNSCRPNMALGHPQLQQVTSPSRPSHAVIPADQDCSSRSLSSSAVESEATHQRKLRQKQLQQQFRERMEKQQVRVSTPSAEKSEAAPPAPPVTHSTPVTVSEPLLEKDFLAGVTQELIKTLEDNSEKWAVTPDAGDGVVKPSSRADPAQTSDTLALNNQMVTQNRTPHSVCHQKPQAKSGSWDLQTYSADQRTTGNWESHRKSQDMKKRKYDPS
AF4-AF9 inh: inhibitors of human MLL-AF4/AF9 interaction; 350,000 compounds, 0.47% hits; inhibition, % at 10 µM; AlphaScreen, biotin-AF4 peptide binding to FLAG-AF9; P42568;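 active = every replicate reaching a set inhibition limit, whatever the replicate mean, cut at about 25% in these data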;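 note: 0% = plate neutral control median and 100% = total signal loss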
S100A4 inh HTS: blocks human S100A4 binding to myosin IIA peptide; P26447; inhibition, % at 10.7 µM; AID 652163; S100A4/TAMRA-MyoIIA peptide fluorescence polarization; 360,000 compounds, 0.14% hits;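 active = mean inhibition of at least 70% across replicates, with every replicate also reaching that level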
Target sequence (P26447 whole entry, looked up): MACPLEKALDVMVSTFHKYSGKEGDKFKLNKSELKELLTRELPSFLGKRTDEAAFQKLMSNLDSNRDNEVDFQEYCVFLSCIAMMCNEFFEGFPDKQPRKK
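Material: human S100A4 monomer with TAMRA-labelled myosin IIA peptide; buffer or medium: HEPES pH 7.2 with CaCl2, KCl, NaCl, DTT, Triton; compound dosing: one concentration per compound; schedule: 5 min incubation before reading; benchmarks: neutral control DMSO, positive control TFP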
ERAP1 HTS inh: ERAP1 (human) enzyme inhibition | Q9NZ08 | inhibition, % at 10.7 µM | 340,000 compounds, 0.15% hits | recombinant ERAP1, Leu-AMC fluorescence, 60 min | AID 652197;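 active = mean replicate inhibition of at least 30%, or all replicates individually reaching that 30% level; inactive = mean below 30% and not every replicate reaching it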;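 note: 0% = neutral control wells and 100% = L-leucinethiol positive control wells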
INS-1E GSIS act: GLuc luminescence reporter in INS-1E cells, primary screen for activators of glucose-dependent secretion of insulin. INS-1E GLuc reporter insulin secretion, 2-3 h. activation, % at 16.6 µM. 370,000 compounds, 0.61% hits;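 active = lowest replicate activation of at least 40%, so every replicate reaches that level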;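 note: 0% = median of neutral control wells and 100% = median of IBMX positive control wells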
Active calls of the source: *; i = inactive; . = not tested or not shown.

SMILES | RAD52 anneal inh | AF4-AF9 inh | S100A4 inh HTS | ERAP1 HTS inh | INS-1E GSIS act
Cc1cccc(C)c1-n1nnnc1C1(C)CCC(=O)N1Cc1cccs1 (stereo not given) | 1.5 | -1.3 | -8.0 | . | 52.8*
CN(C(=O)COC(=O)c1cccs1)c1ccccc1 | -6.5 | -3.9 | -2.4 | -3.0 | 117.0*
COc1ccc(CC(=O)NCCCCc2ccccc2)cc1OC | -13.3 | 5.1 | -6.3 | -2.2 | -19.7
COc1ccc2oc(-c3ccc(NC(=O)c4ccc(N5CCOCC5)c([N+](=O)[O-])c4)cc3)nc2c1 | . | . | . | . | 109.0*
N#Cc1c(N)c(C(=O)c2ccc(Cl)cc2)n2c1CCC2 | . | . | . | . | 31.2
COc1ccccc1NC(=O)N[C@H]1C=C[C@@H](CC(=O)NCc2ccc(Cl)c(Cl)c2)O[C@@H]1CO | 4.7 | -1.3 | -5.5 | 2.7 | 11.1
C[C@@H]1CCCCO[C@@H](CN(C)Cc2ccc(C(=O)O)cc2)[C@H](C)CN([C@@H](C)CO)C(=O)c2cc(N(C)C)ccc2O1 | -6.9 | -4.9 | 3.4 | -0.9 | 4.4
O=c1c(O[C@H]2O[C@@H](CO)[C@H](O)[C@@H](O)[C@@H]2O)c(-c2ccc(O)cc2)oc2cc(O)cc(O)c12 | 3.5 | -3.8 | -3.7 | . | -6.0
C[C@H]1CN(C)C(=O)Cc2cc([N+](=O)[O-])ccc2O[C@H]1CN(C)C(=O)OC(C)(C)C | . | . | . | . | 31.1
C[C@H]1CN([C@@H](C)CO)C(=O)c2cc(Br)cnc2O[C@H]1CN(C)C(=O)NC1CCCC1 | . | -0.7 | . | . | 20.0
C[C@@H]1CN([C@H](C)CO)C(=O)c2ccccc2-c2ccccc2CO[C@@H]1CN(C)Cc1ccc2c(c1)OCCN2C | . | . | . | . | 12.2
Cc1cccc(C)c1NC(=O)C1c2ccccc2Oc2ccccc21 | . | . | . | . | 51.0*
COc1cccc(-c2ocnc2C(=O)Nc2ccc(N3CCOCC3)cc2N2CCOCC2)c1 | -12.5 | 35.3* | 8.3 | 1.5 | -0.3
COc1ccc(NC(=O)Nc2ccc3c(c2)C(=O)N([C@@H](C)CO)C[C@@H](C)[C@H](CN(C)Cc2ccccc2)OCCCC[C@H](C)O3)cc1 | 52.3* | 6.4 | 20.3 | -1.7 | -15.3
COC(=O)C1=C(C)N(Cc2cccc(C(F)(F)F)c2)C(=NCC2CC2)NC1c1ccccc1 (stereo not given) | -2.6 | 6.0 | 3.7 | -1.2 | .
C[C@@H](O)C#Cc1cnc2c(c1)C(=O)N([C@@H](C)CO)C[C@H](C)[C@@H](CN(C)C(=O)Cc1ccncc1)O2 | -31.9 | -1.0 | -7.6 | -7.3 | 22.4
Cc1noc(C)c1S(=O)(=O)Nc1ccc2c(c1)C(=O)N([C@@H](C)CO)C[C@@H](C)[C@H](CN(C)S(=O)(=O)c1ccc(F)cc1)OCCCC[C@H](C)O2 | 94.4* | -1.3 | -16.3 | -0.7 | -7.7
CN1CCCC1CCNc1ccc2sc3ccccc3c(=O)c2c1 (stereo not given) | -1.6 | 26.3* | 0.9 | . | 11.7
C[C@H]1CN([C@@H](C)CO)C(=O)c2c(c3ccccc3n2C)-c2ccccc2CO[C@H]1CN(C)Cc1ccc2c(c1)OCCN2C | 41.7 | 43.6* | 11.0 | 1.6 | -10.9
Cc1cc(-n2c(SCC(=O)Nc3ccc(F)c(F)c3)nc3n[nH]c(C)c3c2=N)ccc1Cl | -7.9 | -2.4 | 9.1 | -0.5 | 250.1*
O=C(O)c1cc(Nc2cc(Cl)c3nonc3c2[N+](=O)[O-])ccc1O | -3.0 | -0.8 | 2.8 | 35.8* | -15.9
Cc1cccc(C2N=C(N)Nc3nc4ccccc4n32)c1 (stereo not given) | -9.4 | 1.4 | -3.0 | -1.2 | 55.8*
COc1ccc(NC(=O)Nc2ccc3c(c2)C(=O)N([C@H](C)CO)C[C@H](C)[C@@H](CN(C)Cc2ccccc2)OCCCC[C@@H](C)O3)cc1 | 19.7 | -0.1 | 2.1 | -0.4 | -5.6
CCCc1c(C)c2ccc(OCC(C)=O)cc2oc1=O | . | . | . | . | 51.5*
Cn1c(=O)c(NC2CCCCC2)c2c3c(cccc31)C(=O)c1ccccc1-2 | i | -30.0 | 20.8 | -2.9 | 1.1
SMILES | RAD52 anneal inh | AF4-AF9 inh | S100A4 inh HTS | ERAP1 HTS inh | INS-1E GSIS act
CO[C@H]1CN(C)C(=O)c2cc(NC(=O)NC(C)C)ccc2OC[C@H](C)N(Cc2ccc(-c3ccccn3)cc2)C[C@H]1C | -10.1 | -0.1 | 2.5 | -2.2 | -19.2
O=C(C[C@@H]1CC[C@@H]2[C@H](COC[C@@H](O)CN2C(=O)c2ccncc2)O1)NC1CCC1 | -14.1 | -2.5 | -1.1 | 2.8 | 3.2
COCC(=O)N1CC2(CCN(Cc3cncnc3)CC2)c2c(n(C)c3cc(OC)ccc23)[C@@H]1CO | . | . | . | . | 25.7
CCOC(=O)N1CCN(C(=O)/C(=C/c2ccc(OC)c(OC)c2)NC(=O)c2ccccc2)CC1 | -5.9 | -1.3 | -0.7 | -2.4 | 8.9
CCOc1cc(OCC)nc(S(C)(=O)=O)n1 | . | . | . | . | 48.7*
COc1ccc(/C(C)=N/Nc2nc3ccccc3n3cnnc23)cc1OC | -39.9 | -1.2 | 1.8 | . | 44.1*
COC(=O)C1=C(C)N(Cc2ccc(C(F)(F)F)cc2)C(=NCc2ccccc2)NC1c1ccc(Cl)cc1 (stereo not given) | -2.7 | -0.6 | -1.6 | -1.8 | 726.0*
Cc1ccc(CN2C(=O)CCC2(C)c2nnnn2-c2c(C)cccc2C)cc1 (stereo not given) | 1.2 | 2.4 | -8.7 | -7.2 | -29.3
C/C=C/[C@@H](CC(=O)N1Cc2ccccc2C[C@H]1CO)[Si](C)(C)c1ccc(OC)cc1 | 8.4 | -0.4 | 0.4 | 3.8 | .
CCC(=O)N(C)C[C@H]1Oc2ncc(-c3ccc(C(=O)N(C)C)cc3)cc2C(=O)N([C@@H](C)CO)C[C@H]1C | 2.2 | -3.0 | 111.0* | -2.4 | 35.1
COc1ccc(CCNC(=O)COC(=O)c2ccccc2NCCO)cc1OC | 1.6 | -12.6 | -2.7 | -51.2 | 83.0*
C[C@H]1CCCCO[C@H](CN(C)C(=O)C2CCCCC2)[C@@H](C)CN([C@@H](C)CO)C(=O)c2cc(N(C)C)ccc2O1 | . | . | . | . | -11.9
O=S(=O)(NCc1ccccc1)c1ccc(S(=O)(=O)N2CCCCC2)cc1 | . | . | . | . | 49.5*
Cc1cc(SCC(=O)NCCN2C(=O)CSC2=O)nc2c(C)cccc12 | . | . | . | . | 45.8*
CC(=O)N(C)C[C@@H]1Oc2ccc(N(C)C)cc2C(=O)N(C)C[C@@H]1C | . | . | . | . | 10.8
COc1ccc(Cc2nc(-c3ccc(-n4cccc4)cc3)no2)cc1OC | -44.9 | -1.0 | 1.5 | -1.4 | 55.7*
Cc1noc(C)c1S(=O)(=O)Nc1ccc2c(c1)C(=O)N([C@H](C)CO)C[C@H](C)[C@H](CN(C)S(=O)(=O)c1ccc(F)cc1)OCCCC[C@H](C)O2 | -72.2 | 2.1 | -42.9 | 2.7 | -1.9
N#C[C@@H]1[C@H](c2ccc(-c3ccc(F)cc3)cc2)[C@@H](CO)N1c1nc(-c2ccccc2)cs1 | 62.9* | 1.6 | -7.3 | 0.8 | -5.0
CCCCn1nc(C(=O)NC2CCCCC2)c2ccccc2c1=O | 7.2 | -2.7 | 4.1 | -4.5 | .
O=C(C[C@@H]1C[C@H]2c3cc(NS(=O)(=O)c4ccccc4)ccc3O[C@H]2[C@H](CO)O1)N1CCOCC1 | 3.8 | -1.1 | -0.7 | 3.6 | -1.0
Cn1ccc2c(-c3ccc(F)cc3)cc3c(c21)C1CCC3C1 (stereo not given) | -16.1 | 5.5 | 5.4 | 11.7 | 8.0
Cc1[nH]c2ccccc2c1C(=O)CSc1nnc(C2CC2)o1 | -4.8 | 26.2* | 0.8 | -4.2 | 16.2
N#CCNC(=O)c1nn2c(C(F)(F)F)cc(-c3ccccc3)nc2c1Br | -8.9 | -1.5 | -2.8 | 0.0 | .
COc1cc2c(cc1OC)C(c1cccc([N+](=O)[O-])c1)NC(=O)C2 (stereo not given) | -7.9 | -3.1 | 3.3 | -3.2 | 70.4*
C[C@@H]1CN([C@@H](C)CO)C(=O)Cc2cc(NC(=O)Nc3ccccc3)ccc2O[C@@H]1CN(C)C(=O)Nc1cccc2ccccc12 | 1.3 | 0.5 | -1.9 | -3.7 | -12.5
COc1ccc(NC(=O)Nc2ccc3c(c2)C(=O)N([C@@H](C)CO)C[C@@H](C)[C@@H](CN(C)Cc2ccccc2)OCCCC[C@@H](C)O3)cc1 | 53.3* | 12.1 | 10.3 | -1.9 | -17.0
